Data published in ChEMBL document CHEMBL1148787, “Novel substituted (pyridin-3-yl)phenyloxazolidinones: antibacterial agents with reduced activity against monoamine oxidase A and increased solubility” (J Med Chem, 2007).
In brackets after ≈: the same amount, converted by molar mass.

Tests used:
[1] = Solubility by nephelometric analysis; format: physicochemical
How it was run: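 Nephelometry after diluting compounds into the MAO-A assay mixture (100 mM potassium phosphate, pH 7.4).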

Streptococcus pneumoniae [2] = test: Antibacterial activity against penicillin-susceptible Streptococcus pneumoniae AP671401; format: functional
How it was run: (§1)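 CLSI broth microdilution, 64 to 0.06 µg/mL, 2% DMSO final. Media: S. aureus, Mueller Hinton broth; H. influenzae, MHB plus 0.5% yeast extract, 15 µg/mL hematin, 1.5 µg/mL NAD; S. pneumoniae, MHB plus 0.65% lysed horse blood. 35 °C, aerobic (S. aureus) or 5% CO2.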

[3] = Half life in Wistar rat at 2 mg/kg, iv; format: ADME, organism-based; design: dose 2 mg/kg, route intravenous; settings: in vivo
How it was run: (§2)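 Groups of three Wistar Han rats; bolus injection via cannulated jugular vein at 2 or 10 mg/kg. Serial 200 µL whole-blood samples at time intervals; plasma levels by LC-MS/MS; parameters by noncompartmental analysis.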

[4] = Volume of distribution in Wistar rat at 2 mg/kg, iv; format: ADME, organism-based; design: dose 2 mg/kg, route intravenous; settings: in vivo, read-out: Vdss; how it was run: as §2
Streptococcus pneumoniae [5] = test: Antibacterial activity against linezolid-resistant Streptococcus pneumoniae; format: functional
How it was run: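 Broth microdilution per CLSI guidelines. Compounds were dissolved in 100% DMSO and diluted to 2% DMSO (v/v), 64 to 0.06 µg/mL, in 2.2% (w/v) Mueller Hinton broth with 0.65% (v/v) lysed horse blood. Plates were incubated at 35 °C in 5% CO2 and read at 620 nm.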

Homo sapiens = species on record: Homo sapiens; test: Protein binding in human plasma; settings: read-out: PPB (converted)
[6] = biological target: T1, Amine oxidase [flavin-containing] A (Homo sapiens, UniProt P21397); test: Inhibition of human liver MAOA expressed in yeast
T1 sequence (P21397 whole entry): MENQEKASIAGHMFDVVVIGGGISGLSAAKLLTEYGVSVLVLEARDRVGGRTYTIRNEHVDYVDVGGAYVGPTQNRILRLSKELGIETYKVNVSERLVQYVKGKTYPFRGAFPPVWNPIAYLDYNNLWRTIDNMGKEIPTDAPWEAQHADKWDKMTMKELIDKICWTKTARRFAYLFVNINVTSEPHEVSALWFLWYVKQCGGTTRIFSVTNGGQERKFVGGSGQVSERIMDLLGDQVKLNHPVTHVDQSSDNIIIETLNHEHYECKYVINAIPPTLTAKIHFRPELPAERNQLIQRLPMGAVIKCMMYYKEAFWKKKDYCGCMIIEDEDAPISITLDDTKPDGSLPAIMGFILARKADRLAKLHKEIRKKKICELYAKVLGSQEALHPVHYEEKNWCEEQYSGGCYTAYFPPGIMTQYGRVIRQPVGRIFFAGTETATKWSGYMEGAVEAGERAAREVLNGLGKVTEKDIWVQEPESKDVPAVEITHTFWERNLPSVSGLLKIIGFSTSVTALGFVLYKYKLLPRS

Staphylococcus aureus = test: Antibacterial activity against methicillin-susceptible Staphylococcus aureus AP601055; format: functional; how it was run: as §1
[7] = Oral bioavailability in Wistar rat at 10 mg/kg, po; format: ADME, organism-based; settings: in vivo
How it was run: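 Wistar Han rats, groups of three; 10 mg/kg given by oral gavage, compared against iv dosing. Serial whole-blood sampling, plasma drug by LC-MS/MS, noncompartmental pharmacokinetic analysis.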

[8] = Clearance in Wistar rat at 2 mg/kg, iv; format: ADME, organism-based; design: dose 2 mg/kg, route intravenous; settings: in vivo; how it was run: as §2
Rattus norvegicus = test: AUC in Wistar rat at 2 mg/kg, iv; format: ADME, organism-based, Plasma; design: dose 2 mg/kg, route intravenous; settings: in vivo; how it was run: as §2
Haemophilus influenzae = test: Antibacterial activity against Haemophilus influenzae ATCC 51907; format: functional; how it was run: as §1
Cytochrome P450 2C19 = Cytochrome P450 2C19 (Homo sapiens, UniProt P33261); test: Inhibition of human recombinant CYP2C19; format: ADME
How it was run: (§3)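 Recombinant human P450s, compound at 0.2-20 µM; fluorogenic substrates: 3-cyano-7-ethoxycoumarin (1A2), 7-methoxy-4-trifluoromethylcoumarin (2C9, 2C19), 7-methoxy-4-(aminomethyl)coumarin (2D6). Fluorescence detection; IC50 determined.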

Mus musculus [9] = test: AUC in Streptococcus pneumoniae 548 infected mouse lung infection model at 80 mg/kg/day, po; format: ADME, organism-based; design: route oral; settings: in vivo
How it was run: (§4)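 CD-1 mice; oral gavage at 40 or 80 mg/kg. Groups of three sacrificed at timed intervals, whole blood taken by cardiac puncture; plasma treated with methanol containing internal standard and quantified by LC-MS/MS against standard curve.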

Streptococcus pneumoniae [10] = test: Antibacterial activity against Streptococcus pneumoniae 548 infected mouse lung infection model assessed as reduction in bacterial count at 80 mg/kg/day, po relative to control; format: functional
How it was run: (§5)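 Groups of 10 CD-1 mice infected intratracheally, 1 × 10^5 cfu/lung. Oral gavage of compound or vehicle started 18 h post-infection. Lungs removed 24 h after treatment start, homogenized, serially diluted onto Tryptic Soy agar with 5% sheep blood; log CFU reduction versus vehicle group.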

Streptococcus pneumoniae [11] = test: Antibacterial activity against Streptococcus pneumoniae 548 infected mouse lung infection model assessed as reduction in bacterial count at 40 mg/kg/day, po relative to control; format: functional; how it was run: as §5
Cytochrome P450 1A2 = biological target: T2, Cytochrome P450 1A2 (Homo sapiens, UniProt P05177); test: Inhibition of human recombinant CYP1A2; format: ADME; how it was run: as §3
T2 sequence (P05177 whole entry): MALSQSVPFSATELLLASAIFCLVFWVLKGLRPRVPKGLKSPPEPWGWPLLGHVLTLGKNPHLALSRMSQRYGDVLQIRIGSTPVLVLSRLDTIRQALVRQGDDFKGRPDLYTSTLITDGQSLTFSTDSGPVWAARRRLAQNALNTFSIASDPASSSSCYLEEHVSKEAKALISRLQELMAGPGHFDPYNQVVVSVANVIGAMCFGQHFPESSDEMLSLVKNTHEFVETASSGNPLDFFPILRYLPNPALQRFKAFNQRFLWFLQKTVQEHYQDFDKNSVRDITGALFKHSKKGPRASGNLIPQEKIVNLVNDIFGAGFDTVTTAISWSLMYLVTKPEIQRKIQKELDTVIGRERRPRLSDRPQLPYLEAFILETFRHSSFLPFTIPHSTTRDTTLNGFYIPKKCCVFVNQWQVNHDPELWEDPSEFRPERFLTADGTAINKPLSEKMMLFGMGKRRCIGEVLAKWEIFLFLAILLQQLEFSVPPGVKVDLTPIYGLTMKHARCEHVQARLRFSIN

Cytochrome P450 3A4 = Cytochrome P450 3A4 (Homo sapiens, UniProt P08684); test: Inhibition of human recombinant CYP3A4; format: ADME
Cytochrome P450 2C9 = Cytochrome P450 2C9 (Homo sapiens, UniProt P11712); test: Inhibition of human recombinant CYP2C9; format: ADME; how it was run: as §3
Mus musculus [12] = test: AUC in Streptococcus pneumoniae 548 infected mouse lung infection model at 40 mg/kg/day, po; format: ADME, organism-based; design: route oral; settings: in vivo; how it was run: as §4
Cytochrome P450 2D6 = Cytochrome P450 2D6 (Homo sapiens, UniProt P10635); test: Inhibition of human recombinant CYP2D6; format: ADME; how it was run: as §3
[13] = AUC in Wistar rat at 10 mg/kg, iv; format: ADME, organism-based; design: dose 10 mg/kg, route intravenous; settings: plasma; how it was run: as §2
[14] = Half life in Wistar rat at 10 mg/kg, iv; format: ADME, organism-based; design: dose 10 mg/kg, route intravenous; settings: in vivo; how it was run: as §2
[15] = Clearance in Wistar rat at 10 mg/kg, iv; format: ADME, organism-based; design: dose 10 mg/kg, route intravenous; settings: in vivo; how it was run: as §2
[16] = Volume of distribution in Wistar rat at 10 mg/kg, iv; format: ADME, organism-based; design: dose 10 mg/kg, route intravenous; settings: in vivo, read-out: Vdss; how it was run: as §2

Sequence of Cytochrome P450 3A4 (P08684 whole entry): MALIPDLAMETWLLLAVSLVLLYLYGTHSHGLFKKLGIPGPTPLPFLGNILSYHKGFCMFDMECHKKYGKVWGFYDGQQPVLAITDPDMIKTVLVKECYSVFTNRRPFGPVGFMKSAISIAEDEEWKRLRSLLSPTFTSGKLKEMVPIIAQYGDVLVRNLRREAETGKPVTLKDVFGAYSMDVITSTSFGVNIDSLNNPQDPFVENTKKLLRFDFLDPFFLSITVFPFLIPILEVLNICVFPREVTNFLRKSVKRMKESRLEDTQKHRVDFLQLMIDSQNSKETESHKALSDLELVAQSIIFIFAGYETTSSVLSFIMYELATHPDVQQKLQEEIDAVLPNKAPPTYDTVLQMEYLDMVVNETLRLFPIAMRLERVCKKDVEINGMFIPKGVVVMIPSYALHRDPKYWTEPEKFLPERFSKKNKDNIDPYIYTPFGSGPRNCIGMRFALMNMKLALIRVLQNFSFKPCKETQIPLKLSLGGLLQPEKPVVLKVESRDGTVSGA
Sequence of Cytochrome P450 2D6 (P10635 whole entry): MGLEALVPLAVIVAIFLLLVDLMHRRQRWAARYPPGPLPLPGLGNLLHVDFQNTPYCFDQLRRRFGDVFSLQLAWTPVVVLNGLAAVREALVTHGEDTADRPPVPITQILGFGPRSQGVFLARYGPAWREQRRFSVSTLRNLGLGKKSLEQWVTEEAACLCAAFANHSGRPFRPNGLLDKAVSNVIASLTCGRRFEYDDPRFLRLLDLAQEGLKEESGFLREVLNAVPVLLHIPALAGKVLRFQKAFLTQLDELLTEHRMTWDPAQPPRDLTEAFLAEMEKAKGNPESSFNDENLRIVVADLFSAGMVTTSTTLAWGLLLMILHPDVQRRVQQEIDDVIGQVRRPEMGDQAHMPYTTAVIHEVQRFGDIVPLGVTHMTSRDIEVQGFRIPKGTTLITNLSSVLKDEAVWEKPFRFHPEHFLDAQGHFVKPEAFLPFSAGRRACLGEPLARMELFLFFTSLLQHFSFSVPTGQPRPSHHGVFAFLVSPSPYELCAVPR
Sequence of Cytochrome P450 2C19 (P33261 whole entry): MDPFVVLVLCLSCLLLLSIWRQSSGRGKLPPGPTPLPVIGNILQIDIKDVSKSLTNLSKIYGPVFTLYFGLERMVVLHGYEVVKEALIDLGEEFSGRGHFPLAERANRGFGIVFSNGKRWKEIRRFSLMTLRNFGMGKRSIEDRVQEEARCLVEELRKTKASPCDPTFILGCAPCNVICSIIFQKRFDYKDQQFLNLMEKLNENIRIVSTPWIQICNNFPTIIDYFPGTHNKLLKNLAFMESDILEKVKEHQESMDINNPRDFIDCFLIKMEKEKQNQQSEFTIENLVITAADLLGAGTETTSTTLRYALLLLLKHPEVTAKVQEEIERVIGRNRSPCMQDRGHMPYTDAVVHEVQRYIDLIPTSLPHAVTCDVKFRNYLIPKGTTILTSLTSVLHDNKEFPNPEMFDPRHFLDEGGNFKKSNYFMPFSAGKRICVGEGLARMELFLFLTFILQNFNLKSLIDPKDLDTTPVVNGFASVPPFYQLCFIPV
Sequence of Cytochrome P450 2C9 (P11712 whole entry): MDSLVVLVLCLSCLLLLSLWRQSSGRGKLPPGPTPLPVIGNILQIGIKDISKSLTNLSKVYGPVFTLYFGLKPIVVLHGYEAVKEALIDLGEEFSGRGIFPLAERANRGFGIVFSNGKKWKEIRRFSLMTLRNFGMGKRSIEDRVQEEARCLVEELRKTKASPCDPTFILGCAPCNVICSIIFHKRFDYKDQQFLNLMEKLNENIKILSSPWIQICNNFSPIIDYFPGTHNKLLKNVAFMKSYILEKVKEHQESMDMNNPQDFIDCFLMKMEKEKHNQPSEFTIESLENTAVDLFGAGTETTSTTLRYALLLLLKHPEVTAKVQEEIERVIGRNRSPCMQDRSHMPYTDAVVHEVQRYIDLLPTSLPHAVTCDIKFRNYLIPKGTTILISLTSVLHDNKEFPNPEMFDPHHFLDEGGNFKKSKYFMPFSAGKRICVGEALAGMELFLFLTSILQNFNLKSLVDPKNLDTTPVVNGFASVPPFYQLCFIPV

Structure (SMILES) | solubility kinetic [1] | MIC (Streptococcus pneumoniae [2]) | half-life [3] | Vd [4] | MIC (Streptococcus pneumoniae [5]) | fraction unbound (Homo sapiens) | Ki [6] | MIC (Staphylococcus aureus) | bioavailability [7] | clearance [8] | AUC (Rattus norvegicus) | MIC (Haemophilus influenzae) | IC50 (Cytochrome P450 2C19) | AUC (Mus musculus [9]) | Log10 cfu (Streptococcus pneumoniae [10]) | IC50 (Cytochrome P450 1A2) | IC50 (Cytochrome P450 3A4) | IC50 (Cytochrome P450 2C9) | AUC (Mus musculus [12]) | IC50 (Cytochrome P450 2D6) | also measured
Cc1cn(CC(=O)c2ccc(-c3ccc(N4C[C@H](Cn5ccnn5)OC4=O)cc3F)cn2)c(C)n1 | 25 µM (≈ 11.9 µg/mL) | < 0.06 µg/mL | 60 min | 0.9 L/kg | 0.25 µg/mL (≈ 0.526 µM) | 0.12 | > 11 µM | 0.25 µg/mL (≈ 0.526 µM) | 14% | 13 mL/min/kg | 2.6 ug/hr.ml | 2 µg/mL (≈ 4.21 µM) | – | – | – | – | – | – | – | – | –
CCc1nccn1CC(=O)c1ccc(-c2ccc(N3C[C@H](Cn4ccnn4)OC3=O)cc2F)cn1 | 100 µM (≈ 47.5 µg/mL) | < 0.06 µg/mL | 36 min | 0.9 L/kg | 0.5 µg/mL (≈ 1.05 µM) | – | > 44 µM | 0.5 µg/mL (≈ 1.05 µM) | – | 23 mL/min/kg | 1.6 ug/hr.ml | 4 µg/mL (≈ 8.41 µM) | – | – | – | – | – | – | – | – | –
Cc1cnc(C)n1CC(=O)c1ccc(-c2ccc(N3C[C@H](Cn4ccnn4)OC3=O)cc2F)cn1 | 50 µM (≈ 23.8 µg/mL) | < 0.06 µg/mL | 108 min | 1.4 L/kg | 0.5 µg/mL (≈ 1.05 µM) | 0.1 | 19 µM | 0.25 µg/mL (≈ 0.526 µM) | 73% | 10 mL/min/kg | 3.3 ug/hr.ml | 4 µg/mL (≈ 8.41 µM) | > 20 µM | 31000 ng·h/mL | 2.57 | > 20 µM | 10.7 µM | > 20 µM | 17400 ng·h/mL | > 20 µM | Log10 cfu (Streptococcus pneumoniae [11]): 1.94
Cc1nccn1CC(=O)c1ccc(-c2ccc(N3C[C@H](Cn4ccnn4)OC3=O)cc2F)cn1 | 200 µM (≈ 92.3 µg/mL) | 0.13 µg/mL (≈ 0.282 µM) | – | – | 0.5 µg/mL (≈ 1.08 µM) | 0.25 | > 89 µM | 0.5 µg/mL (≈ 1.08 µM) | 100% | – | – | 2 µg/mL (≈ 4.33 µM) | > 20 µM | – | – | > 20 µM | > 20 µM | > 20 µM | – | > 20 µM | AUC [13]: 1200 ng·h/mL; half-life [14]: 24 min; clearance [15]: 62 mL/min/kg; Vd [16]: 0.3 L/kg
CC(=O)NC[C@H]1CN(c2ccc(N3CCOCC3)c(F)c2)C(=O)O1 [LINEZOLID] | – | – | – | – | – | – | – | – | – | – | – | – | – | 105000 ng·h/mL | 3.89 | – | – | – | 45700 ng·h/mL | – | –
